Legend:
[1] = tested on: Human immunodeficiency virus 1; assay: Antiviral activity in HIV-1 infected H9 cells; type: functional; conditions: Human immunodeficiency virus 1, H9; read-out: ED50 (the source's name)
Summary of the method: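 H9 cells infected with HIV-1 IIIB at MOI about 0.005, spun down (200g, 10 min), resuspended at 8 × 10^5 cells/mL in RPMI Complete and mixed with compound; final DMSO 0.1%, triplicate per concentration. After 5 days at 37 °C in 5% CO2, supernatant p24 antigen was measured by ELISA. ED50 is the drug amount that reduces p24 by 50% versus DMSO drug-free controls.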

[2] = biological target: Human immunodeficiency virus type 1 protease (Human immunodeficiency virus 1, UniProt Q72874); assay: Binding affinity against HIV-1 protease
[3] = Median cell culture toxic dose was evaluated against H9 cell line; type: ADME, cell-based; conditions: human, H9 cells; read-out: CCTD50

Compound | EC50 [1] [nM] | Ki [2] [nM] | CC50 [3] [nM]
CC(C)CC(c1cccc(NS(=O)(=O)c2cn(C)cn2)c1)c1c(O)c2c(oc1=O)CCCCCC2 (configuration not stated) | 1300 | 0.086 | > 30000
O=c1c2c(oc(O)c1C(c1cccc(NS(=O)(=O)c3cccc(C(F)(F)F)c3)c1)C1CC1)CCCCCC2 (configuration not stated) | 3800 | 3 | > 30000
Cc1ccccc1S(=O)(=O)Nc1cccc(C(c2c(O)c3c(oc2=O)CCCCCC3)C2CC2)c1 (configuration not stated) |  | 9.3 | > 30000
CC(C)C(c1cccc(NS(=O)(=O)c2cccc3cccnc23)c1)c1c(O)c2c(oc1=O)CCCCCC2 (configuration not stated) | > 10000 | 4.2 | > 30000
CC(C)CC(c1cccc(NS(=O)(=O)c2cccnc2)c1)c1c(O)c2c(oc1=O)CCCCCC2 (configuration not stated) | > 10000 | 9.3 | > 30000
Cc1ccc(S(=O)(=O)Nc2cccc(C(c3c(O)c4c(oc3=O)CCCCCC4)C3CC3)c2)cc1 (configuration not stated) | 3600 | 3.3 | > 30000
CCC(c1ccccc1)c1c(O)c2ccccc2oc1=O (configuration not stated) [PHENPROCOUMON] |  | 0.8 | 
CCCC(c1cccc(NS(=O)(=O)c2ccc(F)cc2)c1)c1c(O)c2c(oc1=O)CCCCCC2 (configuration not stated) | 6300 | 2.1 | > 30000
CCCCCCCCS(=O)(=O)Nc1cccc(C(c2c(O)c3c(oc2=O)CCCCCC3)C2CC2)c1 (configuration not stated) |  | 6 | 
O=c1c2c(oc(O)c1C(c1cccc(NS(=O)(=O)c3ccc(F)cc3F)c1)C1CC1)CCCCCC2 (configuration not stated) | 4200 | 4.1 | > 30000
CCC(c1cccc(NS(=O)(=O)c2ccc(Cl)cc2)c1)c1c(O)c2c(oc1=O)CCCCCC2 (configuration not stated) | 4700 | 3.5 | > 30000
CN(C)c1ccc(S(=O)(=O)Nc2cccc(C(c3c(O)c4c(oc3=O)CCCCCC4)C3CC3)c2)cc1 (configuration not stated) | 8700 | 2.8 | > 30000
O=c1c2c(oc(O)c1C(c1cccc(NS(=O)(=O)c3ccc(Cl)cc3)c1)C1CC1)CCCCCC2 (configuration not stated) | 2000 | 2.5 | > 30000
Cn1cnc(S(=O)(=O)Nc2cccc([C@H](c3c(O)c4c(oc3=O)CCCCCC4)C3CC3)c2)c1 |  | 0.08 | > 30000
O=c1c2c(oc(O)c1C(c1cccc(NS(=O)(=O)Cc3ccccc3)c1)C1CC1)CCCCCC2 (configuration not stated) |  | 13 | 
O=c1c2c(oc(O)c1C(c1cccc(NS(=O)(=O)c3ccccc3F)c1)C1CC1)CCCCCC2 (configuration not stated) | 5900 | 11 | > 30000
CCS(=O)(=O)Nc1cccc(C(c2c(O)c3c(oc2=O)CCCCC3)C2CC2)c1 (configuration not stated) |  | 63 | 
Cn1cnc(S(=O)(=O)Nc2cccc(C(c3c(O)c4c(oc3=O)CCCCCC4)C3CC3)c2)c1 (configuration not stated) | 2700 | 1.6 | > 100000
N#Cc1ccccc1S(=O)(=O)Nc1cccc(C(c2c(O)oc3c(c2=O)CCCCCC3)C2CC2)c1 (configuration not stated) | > 10000 | 7.4 | > 30000
CCS(=O)(=O)Nc1cccc(C(c2c(O)c3c(oc2=O)CCCCCC3)C2CC2)c1 (configuration not stated) |  | 10 | 
CC(C)CC(c1cccc(NS(=O)(=O)c2ccc(C#N)cc2)c1)c1c(O)c2c(oc1=O)CCCCCC2 (configuration not stated) | 6100 | 1.5 | > 30000
CCCC(c1cccc(NS(=O)(=O)c2ccc(Cl)cc2)c1)c1c(O)c2c(oc1=O)CCCCCC2 (configuration not stated) | > 10000 | 4 | > 30000
C=CS(=O)(=O)Nc1cccc(C(c2c(O)oc3c(c2=O)CCCCCC3)C2CC2)c1 (configuration not stated) |  | 18 | 

Compound | EC50 [1] [nM] | Ki [2] [nM] | CC50 [3] [nM]
O=c1c2c(oc(O)c1[C@H](c1cccc(NS(=O)(=O)c3ccccc3)c1)C1CC1)CCCCCC2 | 2600 |  | > 30000
CC(C)(C)OC(=O)NCCC(=O)Nc1cccc(C(c2c(O)c3c(oc2=O)CCCCCC3)C2CC2)c1 (configuration not stated) | 33000 |  | 
O=c1c2c(oc(O)c1C(c1cccc(NS(=O)(=O)c3cccc(Cl)c3Cl)c1)C1CC1)CCCCCC2 (configuration not stated) | > 3000 | 7.6 | > 30000
CCCCS(=O)(=O)Nc1cccc(C(c2c(O)c3c(oc2=O)CCCCCC3)C2CC2)c1 (configuration not stated) |  | 4.6 | 
C=CS(=O)(=O)Nc1cccc(C(c2c(O)oc3c(c2=O)CCCCC3)C2CC2)c1 (configuration not stated) |  | > 200 | 
O=c1c2c(oc(O)c1C(c1cccc(NS(=O)(=O)c3cnccn3)c1)C1CC1)CCCCCC2 (configuration not stated) | 2000 | 0.2 | > 30000
O=c1c2c(oc(O)c1C(c1ccccc1)C1CC1)CCCCCC2 (configuration not stated) |  | 15 | 
CCCC(c1cccc(NS(=O)(=O)c2ccc(C#N)cc2)c1)c1c(O)c2c(oc1=O)CCCCCC2 (configuration not stated) | 3900 | 1.4 | > 30000
O=c1c2c(oc(O)c1C(c1cccc(NS(=O)(=O)c3ccc(C(F)(F)F)c(C(F)(F)F)c3)c1)C1CC1)CCCCCC2 (configuration not stated) |  | 47 | > 30000
CCCS(=O)(=O)Nc1cccc(C(c2c(O)c3c(oc2=O)CCCCCC3)C2CC2)c1 (configuration not stated) |  | 4 | 
CCCC(c1cccc(NS(=O)(=O)c2cccnc2)c1)c1c(O)c2c(oc1=O)CCCCCC2 (configuration not stated) | > 10000 | 2.2 | > 30000
O=c1c2c(oc(O)c1C(c1cccc(NS(=O)(=O)CCc3ccccc3)c1)C1CC1)CCCCCC2 (configuration not stated) |  | 3.9 | 
CCCC(c1cccc(NS(=O)(=O)c2cccc3cccnc23)c1)c1c(O)c2c(oc1=O)CCCCCC2 (configuration not stated) | > 3000 | 2.1 | > 30000
CCCCC(c1cccc(NS(=O)(=O)c2ccc(F)cc2)c1)c1c(O)c2c(oc1=O)CCCCCC2 (configuration not stated) | > 10000 | 6.1 | > 30000
O=c1c2c(oc(O)c1C(c1cccc(NS(=O)(=O)c3ncccn3)c1)C1CC1)CCCCCC2 (configuration not stated) | 1700 | 0.8 | > 30000
O=c1c2c(oc(O)c1C(c1cccc(NS(=O)(=O)c3ccc(Cl)c(Cl)c3Cl)c1)C1CC1)CCCCCC2 (configuration not stated) | 4100 | 8.8 | > 30000
O=c1c2c(oc(O)c1[C@@H](c1cccc(NS(=O)(=O)c3ccccc3)c1)C1CC1)CCCCCC2 | > 10000 |  | > 30000
O=c1c2c(oc(O)c1C(c1cccc(NS(=O)(=O)c3cccc([N+](=O)[O-])c3)c1)C1CC1)CCCCCC2 (configuration not stated) | 4200 | 4.7 | > 30000
Cc1cccc(C)c1S(=O)(=O)Nc1cccc(C(c2c(O)c3c(oc2=O)CCCCCC3)C2CC2)c1 (configuration not stated) |  | > 200 | > 30000
O=c1c2c(oc(O)c1C(c1cccc(NS(=O)(=O)c3ccc(C(F)(F)F)cc3)c1)C1CC1)CCCCCC2 (configuration not stated) | 6400 | 6.2 | > 30000
CC(C)C(c1cccc(NS(=O)(=O)c2cccnc2)c1)c1c(O)c2c(oc1=O)CCCCCC2 (configuration not stated) | > 10000 |  | > 30000
CS(=O)(=O)Nc1cccc(C(c2c(O)c3c(oc2=O)CCCCCC3)C2CC2)c1 (configuration not stated) |  | 11 | 
COc1ccc(S(=O)(=O)Nc2cccc(C(c3c(O)c4c(oc3=O)CCCCCC4)C3CC3)c2)cc1 (configuration not stated) | 4500 | 3.9 | > 30000

Compound | EC50 [1] [nM] | Ki [2] [nM] | CC50 [3] [nM]
O=c1c2c(oc(O)c1C(c1cccc(NS(=O)(=O)c3cscn3)c1)C1CC1)CCCCCC2 (configuration not stated) | > 3000 | 1.6 | > 30000
Nc1ccc(S(=O)(=O)Nc2cccc(C(c3c(O)c4c(oc3=O)CCCCCC4)C3CC3)c2)cc1 (configuration not stated) |  | 6.9 | > 30000
O=c1c2c(oc(O)c1[C@@H](c1cccc(NS(=O)(=O)c3cccc4cccnc34)c1)C1CC1)CCCCCC2 | 7200 | 0.9 | > 30000
CCCCC(c1cccc(NS(=O)(=O)c2ccc(C#N)cc2)c1)c1c(O)c2c(oc1=O)CCCCCC2 (configuration not stated) | 7600 | 2.1 | > 30000
O=c1c2c(oc(O)c1C(c1cccc(NS(=O)(=O)c3cccc(Br)c3)c1)C1CC1)CCCCCC2 (configuration not stated) | 3000 | 2.6 | > 30000
O=c1c2c(oc(O)c1C(c1cccc(NS(=O)(=O)c3ccc([N+](=O)[O-])cc3)c1)C1CC1)CCCCCC2 (configuration not stated) | 3100 | 2.7 | > 30000
CCc1ccc(S(=O)(=O)Nc2cccc(C(c3c(O)c4c(oc3=O)CCCCCC4)C3CC3)c2)cc1 (configuration not stated) |  | 5 | > 30000
O=c1c2c(oc(O)c1C(c1cccc(NS(=O)(=O)c3ccc(Cl)cc3Cl)c1)C1CC1)CCCCCC2 (configuration not stated) |  | 6.2 | > 30000
O=c1c2c(oc(O)c1C(c1cccc(NS(=O)(=O)c3cc(Cl)ccc3Cl)c1)C1CC1)CCCCCC2 (configuration not stated) |  | 74 | > 30000
O=c1c2c(oc(O)c1C(c1cccc(NS(=O)(=O)c3ccccc3Cl)c1)C1CC1)CCCCCC2 (configuration not stated) |  | 9.3 | > 30000
CCCCOc1ccc(S(=O)(=O)Nc2cccc(C(c3c(O)c4c(oc3=O)CCCCCC4)C3CC3)c2)cc1 (configuration not stated) |  | 18 | > 30000
O=c1c2c(oc(O)c1C(c1cccc(NS(=O)(=O)C3CCCCC3)c1)C1CC1)CCCCCC2 (configuration not stated) |  | 3.6 | 
O=c1c2c(oc(O)c1C(c1cccc(NS(=O)(=O)/C=C/c3ccccc3)c1)C1CC1)CCCCCC2 (configuration not stated) |  | 3 | 
O=c1c2c(oc(O)c1C(c1cccc(S(=O)(=O)Nc3ccccc3)c1)C1CC1)CCCCCC2 (configuration not stated) |  | 36 | 
O=c1c2c(oc(O)c1C(c1cccc(NS(=O)(=O)c3ccccc3C(F)(F)F)c1)C1CC1)CCCCCC2 (configuration not stated) |  | 21 | > 30000
O=c1c2c(oc(O)c1C(c1cccc(NS(=O)(=O)c3ccccc3)c1)C1CC1)CCCCCC2 (configuration not stated) | 5500 |  | > 30000
CCCc1ccc(S(=O)(=O)Nc2cccc(C(c3c(O)c4c(oc3=O)CCCCCC4)C3CC3)c2)cc1 (configuration not stated) |  | 11 | > 30000
O=c1c2c(oc(O)c1C(c1cccc(NS(=O)(=O)c3c(Cl)cccc3Cl)c1)C1CC1)CCCCCC2 (configuration not stated) |  | > 200 | > 30000
CC(C)c1ccc(S(=O)(=O)Nc2cccc(C(c3c(O)c4c(oc3=O)CCCCCC4)C3CC3)c2)cc1 (configuration not stated) |  | 13 | > 30000
CS(=O)(=O)Nc1cccc(C(c2c(O)c3c(oc2=O)CCCCC3)C2CC2)c1 (configuration not stated) |  | 120 | 
CC(C)S(=O)(=O)Nc1cccc(C(c2c(O)c3c(oc2=O)CCCCCC3)C2CC2)c1 (configuration not stated) |  | 33 | 

Source: ChEMBL document CHEMBL1129987, “Structure-based design of nonpeptidic HIV protease inhibitors: the sulfonamide-substituted cyclooctylpyramones” (J Med Chem, 1997)
